Among the data in ChEMBL document CHEMBL1157470, “Hydrolytic reactivity trends among potential prodrugs of the O2-glycosylated diazeniumdiolate family. Targeting nitric oxide to macrophages for antileishmanial activity” (J Med Chem, 2008) are Activity and t1/2 values, retold here.

The nature of data set [1]: Stability assessed as nitrite release in presence of human placenta N-acetyl-glucosaminidase measured per mole of glycoside in 0.1 M phosphate buffer at pH 7.4 at 0.10 mM by Griess reagent assay. The following applies: pH 7.4, 100 µM. It is filed as ADME. A digest of the protocol:
(§1)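 37 °C in 0.1 M phosphate pH 7.4 with 0.05 mM DTPA. Jack bean N-acetylglucosaminidase at 0.11 units/mL or human placenta enzyme at 0.044 units/mL; substrate 0.10 or 0.16 mM initial. NO measured by chemiluminescence until evolution stopped, with the curve integrated per mole glycoside. Nitrite in the remaining solution measured by Griess. Enzyme activity verified with PNP-NAG.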
Background: Griess reagent forms a coloured azo dye with nitrite.

Data set [2] can be described thus: Stability assessed as nitrite release in presence of Jack bean N-acetyl-glucosaminidase measured per mole of glycoside in 0.1 M phosphate buffer at pH 7.4 at 0.10 mM by Griess reagent assay. Format: ADME. The following applies: pH 7.4, 100 µM. A digest of the protocol: as §1
The nature of data set [3]: Stability in iNOS deficient mouse macrophage assessed as increase in nitric oxide accumulation at 0.25 mM after 24 hrs. Format: ADME, cell-based. To be noted: 250 µM. A digest of the protocol: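 Glycoside (0.25 mM initial) incubated 24 h at 37 °C in PBS, in RPMI with 2.5% fetal calf serum, or in that medium while culturing iNOS-deficient mouse peritoneal macrophages. Nitrite in supernatant measured by Griess. Triplicates, mean; one of two experiments.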

Data set [4] can be described thus: Chemical stability assessed as half life of hydrolysis in at pH 14. Format: physicochemical. The following applies: 1.0 M NaOH. A digest of the protocol: (§2)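 Hydrolysis at 37 °C in 1.0 M NaOH, 0.1 M phosphate pH 7.4, or 0.05 M citrate pH 3.8–4.6, followed as first-order loss of the diazeniumdiolate UV absorbance at λmax. k from the ln(At − Ainf) versus time slope; Ainf was extrapolated when the reaction was incomplete. NaOH runs were followed in a thermostated diode-array cell.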

Data set [5] in a line: Chemical stability assessed as half life of hydrolysis in 0.1 M phosphate buffer at pH 7.4. It is filed as physicochemical. A digest of the protocol: as §2
Data set [6] can be described thus: Stability assessed as nitric oxide release in presence of Jack bean N-acetyl-glucosaminidase measured per mole of glycoside in 0.1 M phosphate buffer at pH 7.4 at 0.10 mM […]. To be noted: pH 7.4, 100 µM. It is filed as ADME. A digest of the protocol:
as §1

The nature of data set [7]: Stability assessed as nitric oxide release in presence of human placenta N-acetyl-glucosaminidase measured per mole of glycoside in 0.1 M phosphate buffer at pH 7.4 at 0.10 mM […]. It is filed as ADME. To be noted: pH 7.4, 100 µM. A digest of the protocol:
as §1

The nature of data set [8]: Chemical stability assessed as half life of hydrolysis in 0.05 M citrate buffer at pH 4.6. It is filed as physicochemical. A digest of the protocol:
as §2

Data set [9] in a line: Chemical stability assessed as half life of hydrolysis in 0.05 M citrate buffer at pH 3.8. Format: physicochemical. A digest of the protocol:
as §2

Data set [10] in a line: Stability assessed as nitrite release in presence of human placenta N-acetyl-glucosaminidase measured per mole of glycoside in 0.1 M phosphate buffer at pH 7.4 at 0.16 mM by Griess reagent assay. Format: ADME. To be noted: pH 7.4, 160 µM. A digest of the protocol:
as §1

The nature of data set [11]: Stability assessed as nitric oxide release in presence of human placenta N-acetyl-glucosaminidase measured per mole of glycoside in 0.1 M phosphate buffer at pH 7.4 at 0.16 mM […]. Format: ADME. To be noted: pH 7.4, 160 µM. A digest of the protocol:
as §1

The nature of data set [12]: Stability in iNOS-deficient mouse peritoneal macrophages in RPMI medium assessed as increase in nitric oxide release at 0.25 mM after 24 hrs. The following applies: 250 µM.
Data set [13] is described as follows: Stability assessed as nitrite release in presence of Jack bean N-acetyl-glucosaminidase measured per mole of glycoside in 0.1 M phosphate buffer at pH 7.4 at 0.16 mM by Griess reagent assay. Format: ADME. The following applies: pH 7.4, 160 µM. A digest of the protocol:
as §1

Data set [14] in a line: Stability assessed as nitric oxide release in presence of Jack bean N-acetyl-glucosaminidase measured per mole of glycoside in 0.1 M phosphate buffer at pH 7.4 at 0.16 mM […]. Format: ADME. To be noted: pH 7.4, 160 µM. A digest of the protocol: as §1
Data set [15] is described as follows: Chemical stability assessed as half life of hydrolysis in 0.0125 M sodium hydroxide buffer at pH 12.1. Format: physicochemical. A digest of the protocol:
(§3)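 Half-lives at 37 °C across buffers from pH 4.0 to 14 (1.0, 0.10 and 0.0125 M NaOH; 0.05 M glycine/NaOH pH 10.0; 0.10 M phosphate pH 8.1 and 7.4; 0.05 M citrate pH 4.0). UV decay of the diazeniumdiolate chromophore at λmax. First-order k from the slope of ln(At − Ainf) versus time.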

Data set [16] can be described thus: Chemical stability assessed as half life of hydrolysis in 0.05 M citrate buffer at pH 4.0. It is filed as physicochemical. A digest of the protocol: as §3
Data set [17] in a line: Chemical stability assessed as half life of hydrolysis in 0.10 M phosphate buffer at pH 8.1. Format: physicochemical. A digest of the protocol: as §3
The nature of data set [18]: Chemical stability assessed as half life of hydrolysis in 0.10 M sodium hydroxide buffer at pH 13.0. It is filed as physicochemical. A digest of the protocol: as §3
Data set [19] is described as follows: Chemical stability assessed as half life of hydrolysis in 0.5 M glycine/sodium hydroxide buffer at pH 10.0. Format: physicochemical. The following applies: in the assay text read “0.05 M glycine” for “0.5 M glycine”. A digest of the protocol: as §3
Data set [20] in a line: Chemical stability assessed as half life of hydrolysis in 1.0 M sodium hydroxide buffer at pH 14.0. Format: physicochemical. A digest of the protocol:
as §3

Data set [21] can be described thus: Chemical stability assessed as half life of hydrolysis in 0.10 M phosphate buffer at pH 7.4. Format: physicochemical. A digest of the protocol:
as §2

Regarding `CCN(CC)/[N+]([O-])=N/O[C@@H]1O[C@H](CO)[C@@H](O)[C@H](O)[C@H]1NC(C)=O`, the Activity in data set [1] stood at 0.24 mol/mol; in data set [2], 0.05 mol/mol; in [3], 2; in data set [6] it was 1.26 mol/mol; in data set [7], 1.73 mol/mol. For the same compound, the t1/2 in [4] is 0.85 h; in data set [5] it was 12 h; in data set [8], 17 h.
Consider `CCN(CC)/[N+]([O-])=N/O[C@@H]1O[C@H](CO)[C@@H](O)[C@H](O)[C@H]1O`, for which the t1/2 was 0.035 h in data set [4] and above 240 h in data set [8].
In the case of `CCN(CC)/[N+]([O-])=N/O[C@@H]1O[C@@H](C)[C@@H](O)[C@@H](O)[C@@H]1O`, the t1/2 in data set [4] is 0.067 h; in [5], above 240 h; in data set [8], above 240 h.
For the compound `CCN(CC)/[N+]([O-])=N/O[C@H]1C[C@@H](O)[C@H](O)[C@@H](CO)O1`, the t1/2 in data set [4] was 0.383 h; in [5] it was 12 h; in [9], 28.8 h.
On to `CC(=O)N[C@H]1[C@H](O/N=[N+](\[O-])N2CCCC2)O[C@H](CO)[C@@H](O)[C@@H]1O`, for which the Activity in data set [10] was found to be 0.36 mol/mol; in [11] it was 1.69 mol/mol; in data set [12], 4; in [13] it was 0.12 mol/mol; in data set [14] it was 1.72 mol/mol. For the same compound, the t1/2 in [5] and in data set [8] was above 240 h in each case.
`CCN(CC)/[N+]([O-])=N/O[C@H]1O[C@H](CO)[C@@H](O)[C@H](O)[C@@H]1O`: the t1/2 in [4] is 4.97 h; in data set [5] it was above 240 h.
On to `CCN(CC)/[N+]([O-])=N\OC1CCCCO1` (configuration not stated), for which the t1/2 worked out at 3.5 min in data set [15]; 3.2 min in data set [16]; 3.5 min in [17]; 2.7 min in [18]; 2.9 min in data set [19]; 2.5 min in [20]. The t1/2 in data set [21] was determined as 3.1 min.
